# Shown are actives, neighbours in structure and some others; about 1.7% of the full set was active somewhere.
# STEP inh = blocks human striatal-enriched tyrosine phosphatase | P54829 | recombinant STEP, OMFP fluorogenic substrate, fluorescence | inhibition, % at 20 µM | 360,000 tested, 0.25% active | AID 588621;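 active = inhibition at 20 µM, scaled per plate between control wells, above about 37%, limit read from the data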;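 note: 0% = DMSO with enzyme and substrate and 100% = substrate only without enzyme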
#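 Measure: Control-normalized % inhibition with plate pattern correction | Test system: STEP phosphatase, cell-free reaction | Medium: pH 6.0 Bis-Tris with DTT and Tween 20 | Technique: Fluorescence, 480/540 nm | Times: Reaction 20 min, ambient temperature | Doses: Single compound dose of 20 µM, 1% DMSO final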
# DNMT1 inh = blocks human DNA methyltransferase DNMT1. DNMT1 molecular beacon, Hinp1I cleavage, fluorescence. P26358. inhibition (reported as % activation of signal), % at 10 µM. 360,000 tested, 0.83% active; in the data active = inhibition above about 50%
# Target sequence (P26358 504-1616 limits assumed): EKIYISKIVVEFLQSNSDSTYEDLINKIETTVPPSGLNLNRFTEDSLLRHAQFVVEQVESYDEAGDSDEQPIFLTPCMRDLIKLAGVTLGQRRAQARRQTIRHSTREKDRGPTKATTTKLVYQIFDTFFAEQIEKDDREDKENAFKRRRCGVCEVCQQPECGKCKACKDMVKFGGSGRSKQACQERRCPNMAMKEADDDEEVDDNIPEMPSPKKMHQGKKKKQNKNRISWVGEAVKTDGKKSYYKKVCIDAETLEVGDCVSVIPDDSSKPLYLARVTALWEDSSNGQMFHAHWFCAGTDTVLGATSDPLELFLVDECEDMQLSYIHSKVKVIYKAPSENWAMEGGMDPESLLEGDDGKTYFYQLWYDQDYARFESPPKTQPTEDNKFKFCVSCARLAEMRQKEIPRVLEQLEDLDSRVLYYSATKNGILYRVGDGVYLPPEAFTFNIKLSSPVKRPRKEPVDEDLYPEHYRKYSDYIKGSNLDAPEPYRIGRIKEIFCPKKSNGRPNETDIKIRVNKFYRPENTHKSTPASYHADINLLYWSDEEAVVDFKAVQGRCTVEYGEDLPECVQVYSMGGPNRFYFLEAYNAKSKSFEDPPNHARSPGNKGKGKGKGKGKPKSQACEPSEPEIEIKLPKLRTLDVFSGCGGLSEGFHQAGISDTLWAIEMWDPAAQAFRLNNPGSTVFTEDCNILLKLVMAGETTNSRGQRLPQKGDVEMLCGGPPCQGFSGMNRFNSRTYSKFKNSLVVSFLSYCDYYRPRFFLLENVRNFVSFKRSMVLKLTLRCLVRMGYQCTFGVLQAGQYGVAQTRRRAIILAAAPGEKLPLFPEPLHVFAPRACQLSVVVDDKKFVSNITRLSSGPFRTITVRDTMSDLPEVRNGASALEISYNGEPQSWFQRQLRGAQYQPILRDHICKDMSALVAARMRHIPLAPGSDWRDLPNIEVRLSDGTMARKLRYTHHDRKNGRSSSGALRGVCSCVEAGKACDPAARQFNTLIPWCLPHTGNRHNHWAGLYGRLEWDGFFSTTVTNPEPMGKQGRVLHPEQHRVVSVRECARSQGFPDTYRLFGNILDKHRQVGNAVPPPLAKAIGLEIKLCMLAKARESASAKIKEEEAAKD
# LMPTP inh = blocks human LMPTP phosphatase; inhibition, % at 20 µM; recombinant LMPTP-A, OMFP fluorogenic substrate, fluorescence intensity; 360,000 tested, 0.22% active;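 active = compounds that cut the enzyme signal by at least half of the control window in the single-dose screen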;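 note: plate controls were DMSO wells with enzyme plus substrate for no effect and substrate without enzyme for full effect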
#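 Test system – LMPTP-A phosphatase enzyme · Quantity – 0.625 nM LMPTP-A final · Reagent – OMFP substrate, 400 µM final · Dosing – one test concentration per compound, 20 µM, with 3% DMSO overall · Timing – 50 min enzyme reaction at room temperature, protected from light · Detection – fluorescence intensity · Controls – substrate-only low control, DMSO enzyme-plus-substrate high control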
# SUMO1-SIM PPI = modulators of human SUMO1-mediated protein-protein interactions | AID 602429 | SUMO1 binding to a labelled peptide, TR-FRET, 1 h | inhibition, % at 20 µM | P63165 | 360,000 tested, 0.33% active; in the data active = inhibition above about 37%
# Scp-1 inhibitor = Scp-1 (human) phosphatase inhibition; 340,000 tested, 0.88% active; AID 493091; Q9GZU7; Recombinant Scp1, phosphopeptide, malachite green phosphate absorbance; inhibition, % at 20 µM;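 active = inhibition above about 50% at 20 µM, limit read from the data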;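 note: plate controls were DMSO wells with enzyme for no effect and wells lacking enzyme for full effect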
#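 assay system = SCP-1 phosphatase catalytic domain, residues 76-261 | buffer or medium = 50 mM Tris acetate pH 5.5, 0.005% Tween-20, 10 mM MgCl2 | incubation = enzyme reaction 45 min at room temperature, colour 5 min, stabilisation 30 min | signal = Phosphate-binding colour reagent, absorbance read at 630 nm | measure = % inhibition at 20 µM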
# An asterisk follows results filed as active; . = no result shown.
SMILES,STEP inh,DNMT1 inh,LMPTP inh,SUMO1-SIM PPI,Scp-1 inhibitor
O=C(NCCN1CCC(n2c(=O)[nH]c3ccccc32)CC1)c1cccc2c1-c1ccccc1C2=O,.,.,13,55*,.
CN1CCN(c2ccc(Nc3ccnc4cc(Cl)ccc34)cc2)CC1,1,11,15,-16,8
N#Cc1ccccc1OCCCN1CCC(C(O)(c2ccccc2)c2ccccc2)CC1,.,.,0,-9,.
COc1ccc(/C=N/Nc2cc(C)nc3ccc(OC)cc23)c(OC)c1,6,51*,29,87*,-7
O=C(Cc1ccc(S(=O)(=O)N2CCOCC2)s1)Nc1ccc(N2CCOCC2)cc1,3,2,2,-11,4
O=C(COc1ccc(Cl)cc1Cl)Nc1ccc(-c2ccc(N3CCOCC3)nn2)cc1,-1,2,11,55*,3
COc1ccc(-n2cccc2/C=C2\C(=N)N3N=C(c4ccco4)SC3=NC2=O)cc1,87*,90*,51*,103*,82*
Cc1cc(N2CCN(c3nc(-c4ccc([N+](=O)[O-])cc4)cs3)CC2)c2ccccc2n1,4,-14,95*,-7,4
Cc1ccc(Nc2cc(C)c3c(O)cccc3n2)cc1C,5,-16,67*,9,2
COc1ccc(C(=O)NCc2nnc(SCC(=O)Nc3ccccc3OC)o2)cc1,0,-1,-1,1,-5
CN1CCN(C(=O)c2sc(=S)n(-c3ccccc3)c2N)CC1,96*,-2,2,-11,22
CC1(C(=O)NS(=O)(=O)c2cccc(Cl)c2)CCN1C(=O)CCc1ccccc1 (centres undefined),3,5,-1,9,.
Cc1cccnc1C1=NOC(Cc2ccccc2)C(=O)N1C (centres undefined),2,-1,-1,2,.
Oc1ccc2ccccc2c1/C=N/Nc1ccccc1,52*,-27,0,-3,-17
Oc1ccc(CCNc2c3ccccc3nc3ccccc23)cc1O,2,79*,47*,-14,-10
CCOC(=O)N1CCN(S(=O)(=O)c2ccc3[nH]cc(C(=O)O)c(=O)c3c2)CC1,8,14,-2,22,8
Cc1ccccc1Nc1cc2ccccc2c(=O)[nH]1,8,84*,9,21,-7
COc1ccc(Cl)cc1C(=O)Nc1cccc(-c2ccc3nncn3n2)c1,61*,17,40,47*,42
CC(=O)N1CCc2cc(S(=O)(=O)CCC(=O)N3CCN(c4ccccc4F)CC3)ccc21,0,3,0,-4,5
Cc1ccc(-c2nc(N)s[n+]2-c2ccccc2)cc1,0,1,1,3,88*
O=C(O)c1cc([N+](=O)[O-])cc2c1C=Cc1ccccc1O2,16,19,-1,-14,41
COc1cc([C@H]2c3[nH]c4ccccc4c3C[C@H]3C(=O)N4[C@@H](c5cc(OC)c(OC)c(OC)c5)c5[nH]c6ccccc6c5C[C@H]4C(=O)N23)cc(OC)c1OC,-3,52*,4,13,0
COc1ccccc1NC(=S)N(CCCN1CCOCC1)Cc1cn(C)c2ccccc12,8,-13,-4,-3,-4
COc1ccccc1C(=O)C1CCCN(C(=O)c2cc(CC(C)C)nc(C)n2)C1 (centres undefined),-3,-1,-1,2,-4
CC(=O)c1cccc(-c2ccnc3c2CC(C(=O)NCc2ccncc2)O3)c1 (centres undefined),-2,-1,2,0,.
SMILES,STEP inh,DNMT1 inh,LMPTP inh,SUMO1-SIM PPI,Scp-1 inhibitor
COC(=O)/C(=C\Nc1ccc(Cl)cc1Cl)NC(=O)c1ccc(OC)cc1,2,-1,3,40*,-10
COc1ccc(CCn2c(=N)c(C(=O)NCc3ccco3)cc3c(=O)n4ccccc4nc32)cc1,7,35,60*,-7,15
Cc1c(C)c2ccc(OCC(=O)Nc3ccccn3)c(C)c2oc1=O,-3,1,-1,-10,-2
O=C(O[C@@H]1OC2COC(=O)c3cc(O)c(O)c(O)c3-c3c(cc(O)c(O)c3O)C(=O)O[C@@H]([C@H]1O)[C@@H]2O)c1cc(O)c(O)c(O)c1,11,90*,14,46*,50*
NS(=O)(=O)c1ccc(-c2ccc(/C=C3\C(=O)Nc4cc(Cl)ccc43)o2)cc1,0,-14,22,48*,-11
COc1ccc(C(=O)NC(=S)Nc2cccc3ncccc23)cc1[N+](=O)[O-],3,-9,13,56*,-10
